# Reference: ChEMBL document CHEMBL4765291, “Design, synthesis and biological evaluation of novel 3,4-dihydro-2(1H)-quinolinone derivatives as potential chitin synthase inhibitors and antifungal agents” (Eur J Med Chem, 2020)
# How the values were obtained:
# Bacillus subtilis = test: Antibacterial activity against Bacillus subtilis ATCC 6633; type: functional
# Method in brief: (§1)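 Two-fold serial broth dilution in 96-well plates following National Committee standards; compounds tested at different concentrations. Medium: beef extract peptone (1% peptone, 0.3% beef extract, 0.5% NaCl). Incubation 18–24 h. MIC recorded; streptomycin and norfloxacin as control drugs; each group tested in triplicate.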
# Staphylococcus aureus [1] = test: Antibacterial activity against Staphylococcus aureus ATCC 25923; type: functional; method in brief: as §1
# Proteus vulgaris = test: Antibacterial activity against Bacillus proteus ATCC 8427; type: functional; method in brief: as §1
# Escherichia coli = test: Antibacterial activity against Escherichia coli JM 109
# Pseudomonas aeruginosa = test: Antibacterial activity against Pseudomonas aeruginosa ATCC 9027; type: functional; method in brief: as §1
# Staphylococcus aureus [2] = test: Antibacterial activity against methicillin-resistant Staphylococcus aureus N. 315; type: functional
# Method in brief: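 Two-fold serial broth dilution in 96-well plates per national clinical standard; beef extract peptone medium (1% peptone, 0.3% beef extract, 0.5% NaCl, […]). Compounds from DMSO stock diluted to test concentrations; incubation 18–24 h. MIC recorded; each group tested independently in triplicate.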
# Candida tropicalis = test: Inhibition of Candida tropicalis ATCC 750 chitin synthase at 300 ug/ml using UDP-GlcNAc as substrate relative to control; settings: dose 300.0 µg/ml
# Method in brief: (§2)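 Chitin synthase prepared from C. tropicalis ATCC 750 by low- and high-speed centrifugation. DMSO stocks (10 mg/mL) diluted in 50 mM Tris-HCl pH 7.5; test concentrations 300–9.375 µg/mL. Chitin synthesized in WGA-coated wells, bound with WGA-HRP, washed, developed with TMB/H2O2, stopped with 2 M H2SO4, OD read. Duplicate; polyoxin B positive control.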
# Aspergillus fumigatus = test: Antifungal activity against Aspergillus fumigatus GIMCC 3.19 incubated for 48 hrs by two-fold broth dilution analysis; type: functional
# Method in brief: (§3)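 Stock solutions in DMSO, diluted to 0.25–512 µg/mL; two-fold serial broth dilution in 96-well plates. Fungi grown on modified Sabouraud chloramphenicol agar (1% peptone, 2% glucose, […]). Incubated 48 h at 37 °C, then MIC (µg/mL) recorded. Fluconazole and polyoxin B as positive controls; each group tested in triplicate.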
# Cryptococcus neoformans = test: Antifungal activity against Cryptococcus neoformans ATCC 32719 incubated for 48 hrs by two-fold broth dilution analysis; type: functional; method in brief: as §3
# Aspergillus flavus = test: Antifungal activity against Aspergillus flavus ATCC 16870 incubated for 48 hrs by two-fold broth dilution analysis; type: functional; method in brief: as §3
# Candida albicans [3] = test: Antifungal activity against Candida albicans ATCC 76615 incubated for 48 hrs by two-fold broth dilution analysis; type: functional; method in brief: as §3
# Candida albicans [4] = test: Antifungal activity against Candida albicans ATCC 90023 incubated for 48 hrs by two-fold broth dilution analysis; type: functional; method in brief: as §3
# [5] = Inhibition of Candida tropicalis ATCC 750 chitin synthase using UDP-GlcNAc as substrate; method in brief: as §2
SMILES,MIC (Bacillus subtilis) [µg/mL],MIC (Staphylococcus aureus [1]) [µg/mL],MIC (Proteus vulgaris) [µg/mL],MIC (Escherichia coli) [µg/mL],MIC (Pseudomonas aeruginosa) [µg/mL],MIC (Staphylococcus aureus [2]) [µg/mL],inhibition (Candida tropicalis) [%],MIC (Aspergillus fumigatus) [µg/mL],MIC (Cryptococcus neoformans) [µg/mL],MIC (Aspergillus flavus) [µg/mL],MIC (Candida albicans [3]) [µg/mL],MIC (Candida albicans [4]) [µg/mL],IC50 [5] [µM]
CCn1cc(C(=O)O)c(=O)c2cc(F)c(N3CCNCC3)cc21 [NORFLOXACIN],4,2,2,8,8,4,,,,,,,
O=C(/C=C/C(=O)NC1Cc2ccccc2NC1=O)Nc1ccc(Br)cc1 (stereo not drawn),512,128,512,512,512,256,40.3,4,16,4,2,2,
O=C(/C=C/C(=O)NC1Cc2ccccc2NC1=O)Nc1ccccc1 (stereo not drawn),256,256,256,512,256,256,35.7,4,4,4,4,2,
O=C(/C=C/C(=O)NC1Cc2ccccc2NC1=O)Nc1ccccc1F (stereo not drawn),256,256,512,512,512,512,48.9,1,16,8,8,4,
O=C(/C=C/C(=O)NC1Cc2ccccc2NC1=O)Nc1cccc2ccccc12 (stereo not drawn),256,256,256,512,256,256,27.8,4,4,8,2,2,
O=C(/C=C/C(=O)NC1Cc2ccccc2NC1=O)Nc1ccc([N+](=O)[O-])cc1 (stereo not drawn),256,128,256,256,512,256,65.2,4,8,2,8,2,350
O=C(/C=C/C(=O)NC1Cc2ccccc2NC1=O)Nc1ccccc1Br (stereo not drawn),512,128,512,512,512,256,39.9,8,32,2,4,2,
CN[C@@H]1[C@H](O[C@H]2[C@H](O[C@H]3[C@H](O)[C@@H](O)[C@H](N=C(N)N)[C@@H](O)[C@@H]3N=C(N)N)O[C@@H](C)[C@]2(O)C=O)O[C@@H](CO)[C@H](O)[C@H]1O [STREPTOMYCIN],8,32,16,32,8,16,,,,,,,
O=C(/C=C/C(=O)NC1Cc2ccccc2NC1=O)Nc1cccc([N+](=O)[O-])c1 (stereo not drawn),256,128,256,128,512,256,49.3,8,4,4,4,2,
O=C(/C=C/C(=O)NC1Cc2ccccc2NC1=O)Nc1ccc(F)cc1 (stereo not drawn),512,128,256,256,256,512,51.2,4,8,8,2,2,340
Cc1cc(C)cc(NC(=O)/C=C/C(=O)NC2Cc3ccccc3NC2=O)c1 (stereo not drawn),256,128,512,256,256,512,71.5,2,16,1,4,2,190
